In ChEMBL document CHEMBL3352430, “4-Aminopyridyl-based CYP51 inhibitors as anti-Trypanosoma cruzi drug leads with improved pharmacokinetic profile and in vivo potency” (J Med Chem, 2014):
pEC50, pKd: −log10 of the molar value.

What was measured:
Liver [1] = assay: Drug uptake in mouse liver at 50 mg/kg, po in 20% Kolliphor measured at 8 hrs post dose; format: ADME, organism-based; design: dose 50 mg/kg, route oral; conditions: in vivo
Method in brief: (§1)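 Female Swiss Webster mice, 8 weeks old, given a single 50 mg/kg oral gavage dose in 20% HPβCD or 20% Kolliphor. Tissues taken from three mice at 2 and 8 h post dose. Homogenized by probe sonication in PBS (1:4 w/v), protein precipitated with acetonitrile, and compound measured by LC-MS/MS in μM.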

Trypanosoma cruzi [2] = assay: Antitrypanosomal activity against Trypanosoma cruzi Y luc infected in mouse assessed as inhibition of parasitemia at 50 mg/kg, po bid in 20% Kolliphor administered for 4 consecutive days starting on day 3 of infection measured on day 7 post infection relative to vehicle-treated control; format: functional
Method in brief: (§2)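 Female Swiss Webster mice, 8 weeks old, infected ip with 10^5 T. cruzi Y luc trypomastigotes. Only mice with detectable luminescence on day 3 were treated. Compound given by oral gavage bid for four days, as a suspension in 20% HPβCD or a solution in 20% Kolliphor, five mice per group. Vehicle group and benznidazole 50 mg/kg served as controls. On day 7, mice were injected ip with 150 mg/kg d-luciferin and imaged after 5 min under isoflurane. Percent inhibition calculated against untreated mice; two-tailed paired t test.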

Heart [3] = assay: Drug uptake in mouse heart at 50 mg/kg, po in 20% Kolliphor measured at 8 hrs post dose; format: ADME, organism-based; design: dose 50 mg/kg, route oral; conditions: in vivo; method in brief: as §1
Liver [4] = assay: Half life in mouse liver microsomes; format: ADME
Liver [5] = assay: Drug uptake in mouse liver at 50 mg/kg, po in 20% HP-beta-CD measured at 8 hrs post dose; format: ADME, organism-based; design: dose 50 mg/kg, route oral; conditions: in vivo; method in brief: as §1
Cytochrome P450 2D6 = Cytochrome P450 2D6 (Homo sapiens, UniProt P10635); assay: Inhibition of CYP2D6 in human liver microsomes at 1 uM; format: ADME
Chain of Cytochrome P450 2D6 (P10635 whole entry): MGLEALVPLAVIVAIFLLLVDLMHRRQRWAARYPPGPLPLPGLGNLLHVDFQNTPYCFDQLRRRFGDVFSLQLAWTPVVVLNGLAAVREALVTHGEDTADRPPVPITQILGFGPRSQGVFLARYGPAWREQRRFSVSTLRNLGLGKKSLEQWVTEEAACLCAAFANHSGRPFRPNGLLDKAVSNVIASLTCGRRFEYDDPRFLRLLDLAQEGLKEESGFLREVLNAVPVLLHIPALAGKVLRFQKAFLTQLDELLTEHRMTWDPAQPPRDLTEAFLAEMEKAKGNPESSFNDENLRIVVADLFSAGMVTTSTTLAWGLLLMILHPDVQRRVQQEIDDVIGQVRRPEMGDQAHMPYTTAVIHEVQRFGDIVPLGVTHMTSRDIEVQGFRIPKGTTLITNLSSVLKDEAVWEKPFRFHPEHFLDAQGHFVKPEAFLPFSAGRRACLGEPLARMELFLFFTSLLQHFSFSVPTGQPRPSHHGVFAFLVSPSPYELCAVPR

Cytochrome P450 3A4 = Cytochrome P450 3A4 (Homo sapiens, UniProt P08684); assay: Inhibition of CYP3A4 in human liver microsomes at 1 uM; format: ADME
Chain of Cytochrome P450 3A4 (P08684 whole entry): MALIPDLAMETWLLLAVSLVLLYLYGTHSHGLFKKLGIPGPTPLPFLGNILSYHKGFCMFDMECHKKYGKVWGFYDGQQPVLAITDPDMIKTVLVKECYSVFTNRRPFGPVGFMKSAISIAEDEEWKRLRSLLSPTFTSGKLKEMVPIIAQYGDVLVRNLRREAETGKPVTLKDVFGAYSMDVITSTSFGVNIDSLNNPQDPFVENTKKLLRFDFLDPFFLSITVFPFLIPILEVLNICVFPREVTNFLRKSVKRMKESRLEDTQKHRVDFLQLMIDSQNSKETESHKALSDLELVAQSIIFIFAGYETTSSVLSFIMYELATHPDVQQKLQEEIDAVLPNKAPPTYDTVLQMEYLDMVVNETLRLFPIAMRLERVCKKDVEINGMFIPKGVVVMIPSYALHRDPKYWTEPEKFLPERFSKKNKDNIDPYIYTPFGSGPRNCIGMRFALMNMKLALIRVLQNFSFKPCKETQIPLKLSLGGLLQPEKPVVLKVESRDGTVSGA

Lung [6] = assay: Drug uptake in mouse lung at 50 mg/kg, po in 20% HP-beta-CD measured at 8 hrs post dose; format: ADME, organism-based; design: dose 50 mg/kg, route oral; conditions: in vivo; method in brief: as §1
[7] = Drug uptake in mouse skeletal muscle at 50 mg/kg, po in 20% HP-beta-CD measured at 8 hrs post dose; format: ADME, organism-based, Muscle tissue; design: dose 50 mg/kg, route oral; conditions: in vivo; method in brief: as §1
Heart [8] = assay: Drug uptake in mouse heart at 50 mg/kg, po in 20% HP-beta-CD measured at 8 hrs post dose; format: ADME, organism-based; design: dose 50 mg/kg, route oral; conditions: in vivo; method in brief: as §1
[9] = biological target: Sterol 14-alpha demethylase (Trypanosoma cruzi (strain CL Brener), UniProt Q7Z1V1); assay: Binding affinity to Trypanosoma cruzi CYP51 by UV-vis titration method; conditions: read-out: Kd(app)
Chain of Sterol 14-alpha demethylase (Q7Z1V1 whole entry): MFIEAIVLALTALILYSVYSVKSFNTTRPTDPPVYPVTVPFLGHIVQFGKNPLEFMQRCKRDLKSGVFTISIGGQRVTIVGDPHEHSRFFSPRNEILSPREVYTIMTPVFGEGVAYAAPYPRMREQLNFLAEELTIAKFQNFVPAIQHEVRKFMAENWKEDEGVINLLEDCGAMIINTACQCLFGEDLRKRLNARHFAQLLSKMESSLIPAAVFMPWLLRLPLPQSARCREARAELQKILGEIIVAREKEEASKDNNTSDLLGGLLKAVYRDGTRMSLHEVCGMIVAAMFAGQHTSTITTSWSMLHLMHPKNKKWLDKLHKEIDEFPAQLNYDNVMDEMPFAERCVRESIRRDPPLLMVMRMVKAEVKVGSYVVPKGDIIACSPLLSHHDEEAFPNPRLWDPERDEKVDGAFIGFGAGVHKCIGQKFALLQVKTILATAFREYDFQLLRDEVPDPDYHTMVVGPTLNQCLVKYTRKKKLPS

[10] = Drug uptake in mouse skeletal muscle at 50 mg/kg, po in 20% Kolliphor measured at 8 hrs post dose; format: ADME, organism-based, Muscle tissue; design: dose 50 mg/kg, route oral; conditions: in vivo; method in brief: as §1
Trypanosoma cruzi [11] = assay: Antitrypanosomal activity against Trypanosoma cruzi amastigotes infected in mouse C2C12 cells after 72 hrs by DAPI staining method; format: functional, organism-based; conditions: C2C12, 72 h
C2C12 = assay: Cytotoxicity against mouse C2C12 cells up to 10 uM; format: cell-based
Method in brief: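 Mouse C2C12 myoblasts infected with T. cruzi CA-I/72, then exposed at 24 h postinfection to compound at 10 μM down to 5 pM in 5-fold steps for 72 h at 37 °C. Cells fixed in paraformaldehyde, stained with DAPI and scored by automated imaging. Triplicate wells; uninfected and infected untreated wells as controls.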

Cytochrome P450 2C9 = Cytochrome P450 2C9 (Homo sapiens, UniProt P11712); assay: Inhibition of CYP2C9 in human liver microsomes at 1 uM; format: ADME
Chain of Cytochrome P450 2C9 (P11712 whole entry): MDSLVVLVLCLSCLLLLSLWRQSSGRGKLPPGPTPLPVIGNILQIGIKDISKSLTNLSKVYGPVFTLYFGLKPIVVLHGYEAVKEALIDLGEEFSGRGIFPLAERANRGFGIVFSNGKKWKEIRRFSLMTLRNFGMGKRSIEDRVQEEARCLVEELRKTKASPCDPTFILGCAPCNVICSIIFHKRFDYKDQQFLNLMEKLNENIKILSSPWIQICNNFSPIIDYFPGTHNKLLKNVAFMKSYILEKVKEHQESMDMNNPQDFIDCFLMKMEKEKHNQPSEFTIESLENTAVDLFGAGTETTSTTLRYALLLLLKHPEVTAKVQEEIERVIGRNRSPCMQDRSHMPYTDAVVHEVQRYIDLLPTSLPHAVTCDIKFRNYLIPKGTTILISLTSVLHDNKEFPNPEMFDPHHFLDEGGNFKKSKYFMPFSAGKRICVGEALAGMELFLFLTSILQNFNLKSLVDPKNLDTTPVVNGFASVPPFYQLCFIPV

Trypanosoma cruzi [12] = assay: Antitrypanosomal activity against Trypanosoma cruzi Y luc infected in mouse assessed as inhibition of parasitemia at 25 mg/kg, po bid in 20% Kolliphor administered for 4 consecutive days starting on day 3 of infection measured on day 7 post infection relative to vehicle-treated control; format: functional; method in brief: as §2
Trypanosoma cruzi [13] = assay: Antitrypanosomal activity against Trypanosoma cruzi Y luc infected in mouse assessed as inhibition of parasitemia at 40 mg/kg, ip bid in 60% DMSO administered for 4 consecutive days starting on day 3 of infection measured on day 7 post infection relative to vehicle-treated control
Lung [14] = assay: Drug uptake in mouse lung at 50 mg/kg, po in 20% Kolliphor measured at 8 hrs post dose; format: ADME, organism-based; design: dose 50 mg/kg, route oral; conditions: in vivo; method in brief: as §1
Liver microsome [15] = assay: Half life in human liver microsomes; format: ADME
Intestine [16] = assay: Drug uptake in mouse intestine at 50 mg/kg, po in 20% Kolliphor measured at 8 hrs post dose; format: ADME, organism-based; design: dose 50 mg/kg, route oral; conditions: in vivo; method in brief: as §1
[17] = Drug uptake in mouse fat at 50 mg/kg, po in 20% Kolliphor measured at 8 hrs post dose; format: ADME, organism-based, Adipose tissue; design: dose 50 mg/kg, route oral; conditions: in vivo; method in brief: as §1
Intestine [18] = assay: Drug uptake in mouse intestine at 50 mg/kg, po in 20% HP-beta-CD measured at 8 hrs post dose; format: ADME, organism-based; design: dose 50 mg/kg, route oral; conditions: in vivo; method in brief: as §1
Cytochrome P450 1A2 = biological target: T1, Cytochrome P450 1A2 (Homo sapiens, UniProt P05177); assay: Inhibition of CYP1A2 in human liver microsomes at 1 uM; format: ADME
T1 sequence (P05177 whole entry): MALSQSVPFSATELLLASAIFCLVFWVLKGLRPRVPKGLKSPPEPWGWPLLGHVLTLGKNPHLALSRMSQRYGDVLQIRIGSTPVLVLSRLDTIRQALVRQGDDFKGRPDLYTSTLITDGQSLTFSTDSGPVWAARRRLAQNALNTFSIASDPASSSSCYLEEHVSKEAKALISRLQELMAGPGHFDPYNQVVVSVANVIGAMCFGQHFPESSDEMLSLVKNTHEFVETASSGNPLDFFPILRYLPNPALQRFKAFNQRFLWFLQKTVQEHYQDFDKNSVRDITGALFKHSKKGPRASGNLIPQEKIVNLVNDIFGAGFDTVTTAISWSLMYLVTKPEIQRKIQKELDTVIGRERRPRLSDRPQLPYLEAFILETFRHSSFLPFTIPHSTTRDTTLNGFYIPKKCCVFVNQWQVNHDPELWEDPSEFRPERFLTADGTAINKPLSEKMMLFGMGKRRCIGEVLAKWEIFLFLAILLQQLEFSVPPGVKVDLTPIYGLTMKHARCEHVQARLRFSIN

Liver microsome [19] = assay: Half life in rat liver microsomes; format: ADME
[20] = Drug uptake in mouse fat at 50 mg/kg, po in 20% HP-beta-CD measured at 8 hrs post dose; format: ADME, organism-based, Adipose tissue; design: dose 50 mg/kg, route oral; conditions: in vivo; method in brief: as §1
[21] = AUClast in mouse at 50 mg/kg, po in 20% Kolliphor; format: ADME, organism-based; design: time 0 - last, dose 50 mg/kg, route oral; conditions: plasma
Method in brief: (§3)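 Female Swiss Webster mice, 8 weeks old, given one oral gavage dose of 50 mg/kg as a 10 mg/mL preparation in the named vehicle (20% HPβCD suspension or 20% Kolliphor). Plasma sampled at about 0.25, 0.5, 1, 2, 4, 6, 8, 12 and 24 h, n = 3 per time point. Protein precipitated with 5 volumes acetonitrile, filtered, then LC-MS/MS. Values are averages of three mice.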

[22] = AUClast in mouse at 50 mg/kg, po in 20% HP-beta-CD; format: ADME, organism-based, Plasma; design: time 0 - last, dose 50 mg/kg, route oral; conditions: plasma; method in brief: as §3
[23] = Clearance in mouse at 50 mg/kg, po in 20% Kolliphor; format: ADME, organism-based; design: dose 50 mg/kg, route oral; conditions: in vivo; method in brief: as §3
[24] = Tmax in mouse at 50 mg/kg, po in 20% Kolliphor; format: ADME, organism-based; design: dose 50 mg/kg, route oral; conditions: in vivo; method in brief: as §3
[25] = Cmax in mouse at 50 mg/kg, po in 20% HP-beta-CD; format: ADME, organism-based; design: dose 50 mg/kg, route oral; conditions: in vivo; method in brief: as §3
[26] = Clearance in mouse at 50 mg/kg, po in 20% HP-beta-CD; format: ADME, organism-based; design: dose 50 mg/kg, route oral; conditions: in vivo; method in brief: as §3
[27] = Cmax in mouse at 50 mg/kg, po in 20% Kolliphor; format: ADME, organism-based; design: dose 50 mg/kg, route oral; conditions: in vivo; method in brief: as §3
[28] = Half life in mouse at 50 mg/kg, po in 20% Kolliphor; format: ADME, organism-based; design: dose 50 mg/kg, route oral; conditions: in vivo; method in brief: as §3
[29] = Half life in mouse at 50 mg/kg, po in 20% HP-beta-CD; format: ADME, organism-based; design: dose 50 mg/kg, route oral; conditions: in vivo; method in brief: as §3
[30] = Tmax in mouse at 50 mg/kg, po in 20% HP-beta-CD; format: ADME, organism-based; design: dose 50 mg/kg, route oral; conditions: in vivo; method in brief: as §3

O=C(N[C@H](Cc1c[nH]c2ccccc12)C(=O)Nc1ccncc1)c1ccc(-c2cccc(C(F)(F)F)c2)cc1F
Drug uptake (Liver [1]): Active | inhibition in vivo at 50 mg/kg (Trypanosoma cruzi [2]): 99.2% | Drug uptake (Heart [3]): Active | t1/2 (Liver [4]): 0.85 h | Drug uptake (Liver [5]): Active | inhibition (INH) (Cytochrome P450 2D6): 14% | inhibition (INH) (Cytochrome P450 3A4): 7% | Drug uptake (Lung [6]): Active | Drug uptake [7]: Active | Drug uptake (Heart [8]): Active | pKd [9]: 7.10 | Drug uptake [10]: Active | pEC50 (Trypanosoma cruzi [11]): 7.41 | Activity (C2C12): Non-toxic | inhibition (INH) (Cytochrome P450 2C9): 92% | inhibition in vivo at 25 mg/kg (Trypanosoma cruzi [12]): 74.7% | inhibition in vivo at 40 mg/kg (Trypanosoma cruzi [13]): 98.5% | Drug uptake (Lung [14]): Active | t1/2 (Liver microsome [15]): 0.55 h | Drug uptake (Intestine [16]): Active | Drug uptake [17]: Active | Drug uptake (Intestine [18]): Active | inhibition (INH) (Cytochrome P450 1A2): -16% | t1/2 (Liver microsome [19]): 0.517 h | Drug uptake [20]: Active

O=C(N[C@H](Cc1c[nH]c2ccccc12)C(=O)Nc1ccncc1)c1ccc(-c2ccc(F)c(Cl)c2)cc1F
AUC(0-t) [21]: 153 µM·h | Drug uptake (Liver [1]): Active | inhibition in vivo at 50 mg/kg (Trypanosoma cruzi [2]): 85.2% | Drug uptake (Heart [3]): Active | t1/2 (Liver [4]): 0.9 h | Drug uptake (Liver [5]): Active | inhibition (INH) (Cytochrome P450 2D6): 29% | inhibition (INH) (Cytochrome P450 3A4): 29% | Drug uptake (Lung [6]): Active | Drug uptake [7]: Active | Drug uptake (Heart [8]): Active | AUC(0-t) [22]: 30.2 µM·h | pKd [9]: 7.80 | Drug uptake [10]: Active | pEC50 (Trypanosoma cruzi [11]): 7.11 | Activity (C2C12): Non-toxic | inhibition (INH) (Cytochrome P450 2C9): 93% | inhibition in vivo at 25 mg/kg (Trypanosoma cruzi [12]): 56.7% | CL/F [23]: 9.28 mL/min/kg | Tmax [24]: 0.75 h | Cmax [25]: 5.88 µM | CL/F [26]: 44.4 mL/min/kg | Drug uptake (Lung [14]): Active | t1/2 (Liver microsome [15]): 0.467 h | Cmax [27]: 17.8 µM | half-life [28]: 16.8 h | Drug uptake (Intestine [16]): Active | half-life [29]: 5.17 h | Drug uptake [17]: Active | Drug uptake (Intestine [18]): Active | inhibition (INH) (Cytochrome P450 1A2): 2% | t1/2 (Liver microsome [19]): 0.417 h | Drug uptake [20]: Active | Tmax [30]: 2.67 h

O=C(N[C@H](Cc1c[nH]c2ccccc12)C(=O)Nc1ccncc1)c1ccc(-c2ccc(F)c(C(F)(F)F)c2)cc1F
AUC(0-t) [21]: 84.5 µM·h | Drug uptake (Liver [1]): Active | inhibition in vivo at 50 mg/kg (Trypanosoma cruzi [2]): 97.4% | Drug uptake (Heart [3]): Active | t1/2 (Liver [4]): 0.967 h | Drug uptake (Liver [5]): Active | inhibition (INH) (Cytochrome P450 2D6): 36% | inhibition (INH) (Cytochrome P450 3A4): 9% | Drug uptake (Lung [6]): Active | Drug uptake [7]: Active | Drug uptake (Heart [8]): Active | AUC(0-t) [22]: 26.6 µM·h | pKd [9]: ≥ 8.00 | Drug uptake [10]: Active | pEC50 (Trypanosoma cruzi [11]): 6.77 | Activity (C2C12): Non-toxic | inhibition (INH) (Cytochrome P450 2C9): 96% | inhibition in vivo at 25 mg/kg (Trypanosoma cruzi [12]): 89.1% | CL/F [23]: 17.4 mL/min/kg | Tmax [24]: 4.67 h | Cmax [25]: 5.1 µM | CL/F [26]: 52.5 mL/min/kg | Drug uptake (Lung [14]): Active | t1/2 (Liver microsome [15]): 0.483 h | Cmax [27]: 7.35 µM | half-life [28]: 3.1 h | Drug uptake (Intestine [16]): Active | half-life [29]: 2.5 h | Drug uptake [17]: Active | Drug uptake (Intestine [18]): Active | inhibition (INH) (Cytochrome P450 1A2): 2% | t1/2 (Liver microsome [19]): 0.45 h | Drug uptake [20]: Active | Tmax [30]: 4.67 h
